These results are taken from ChEMBL document CHEMBL1641579, “Synthesis and biological evaluation of 7-substituted-1-(3-bromophenylamino)isoquinoline-4-carbonitriles as inhibitors of myosin light chain kinase and epidermal growth factor receptor” (Bioorg Med Chem, 2011).

For assay [1], the target named is T1, Serine/threonine-protein kinase Chk1 (Homo sapiens) (UniProt O14757).
T1 sequence (whole entry): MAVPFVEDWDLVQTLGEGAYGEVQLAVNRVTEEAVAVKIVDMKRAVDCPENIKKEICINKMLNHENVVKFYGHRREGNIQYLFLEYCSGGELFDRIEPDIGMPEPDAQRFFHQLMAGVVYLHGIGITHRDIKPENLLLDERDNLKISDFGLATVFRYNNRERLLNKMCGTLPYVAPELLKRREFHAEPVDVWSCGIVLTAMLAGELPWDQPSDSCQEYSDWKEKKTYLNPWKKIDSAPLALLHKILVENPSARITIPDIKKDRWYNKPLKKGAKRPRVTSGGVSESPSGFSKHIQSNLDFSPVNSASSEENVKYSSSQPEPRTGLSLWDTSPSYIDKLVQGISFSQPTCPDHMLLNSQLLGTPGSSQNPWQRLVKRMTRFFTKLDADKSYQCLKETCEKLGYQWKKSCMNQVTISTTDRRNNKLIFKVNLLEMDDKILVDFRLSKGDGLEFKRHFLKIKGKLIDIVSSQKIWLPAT
Put plainly: Inhibition of CHK1 assessed as residual activity at 10 uM. The procedure, abridged: (§1)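 Kinase panel screen run as a radioactive activity assay at single compound concentration. Score reported as percent activity remaining relative to DMSO controls (100%).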

Assay [2] concerns the target T2, Protein kinase C zeta type (Homo sapiens) (UniProt Q05513).
T2 sequence (whole entry): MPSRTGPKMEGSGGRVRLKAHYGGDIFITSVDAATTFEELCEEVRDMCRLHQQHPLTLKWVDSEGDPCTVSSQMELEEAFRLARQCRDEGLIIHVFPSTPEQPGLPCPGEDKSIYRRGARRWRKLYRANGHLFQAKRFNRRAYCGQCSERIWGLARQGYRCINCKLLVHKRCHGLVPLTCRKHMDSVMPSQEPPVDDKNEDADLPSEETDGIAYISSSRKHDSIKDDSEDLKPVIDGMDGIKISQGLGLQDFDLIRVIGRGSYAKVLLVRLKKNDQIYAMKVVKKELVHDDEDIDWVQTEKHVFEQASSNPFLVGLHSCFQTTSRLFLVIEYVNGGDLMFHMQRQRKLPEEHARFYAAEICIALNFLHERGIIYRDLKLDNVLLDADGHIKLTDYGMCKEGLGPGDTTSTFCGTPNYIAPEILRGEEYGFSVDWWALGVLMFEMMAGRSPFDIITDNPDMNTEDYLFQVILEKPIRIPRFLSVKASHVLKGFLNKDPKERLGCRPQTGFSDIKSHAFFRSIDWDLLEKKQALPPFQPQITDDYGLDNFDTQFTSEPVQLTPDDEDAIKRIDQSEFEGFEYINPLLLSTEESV
Kind of assay: Inhibition of PKCzeta assessed as residual activity at 10 uM. In outline:
(§2)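 Panel screen by radioactive kinase assay at a single inhibitor concentration. Score is the percent activity remaining relative to DMSO controls (100%).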

The target of assay [3] is T3, Dual specificity tyrosine-phosphorylation-regulated kinase 3 (Homo sapiens) (UniProt O43781).
T3 sequence (whole entry): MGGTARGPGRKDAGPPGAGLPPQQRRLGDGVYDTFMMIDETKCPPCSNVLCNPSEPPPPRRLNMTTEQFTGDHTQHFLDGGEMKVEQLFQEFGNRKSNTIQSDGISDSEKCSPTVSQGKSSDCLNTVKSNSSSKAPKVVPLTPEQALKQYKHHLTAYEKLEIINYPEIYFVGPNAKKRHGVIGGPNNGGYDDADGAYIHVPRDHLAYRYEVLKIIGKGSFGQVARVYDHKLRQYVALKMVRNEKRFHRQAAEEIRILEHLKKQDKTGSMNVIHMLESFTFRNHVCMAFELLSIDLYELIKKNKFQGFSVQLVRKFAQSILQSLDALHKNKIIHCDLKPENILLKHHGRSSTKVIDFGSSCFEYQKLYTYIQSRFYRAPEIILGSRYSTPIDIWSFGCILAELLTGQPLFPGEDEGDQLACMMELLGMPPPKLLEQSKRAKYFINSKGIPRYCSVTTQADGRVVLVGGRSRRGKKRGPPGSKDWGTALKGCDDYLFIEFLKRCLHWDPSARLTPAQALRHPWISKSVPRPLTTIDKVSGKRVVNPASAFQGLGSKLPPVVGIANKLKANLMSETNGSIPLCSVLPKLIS
Kind of assay: Inhibition of DYRK3 assessed as residual activity at 10 uM. The procedure, abridged:
as §1

The target of assay [4] is Homeodomain-interacting protein kinase 1 (Homo sapiens) (UniProt Q86Z02). Put plainly: Inhibition of HIPK1 assessed as residual activity at 10 uM. In outline:
as §1

The target of assay [5] is Fibroblast growth factor receptor 1 (Homo sapiens) (UniProt P11362). Put plainly: Inhibition of FGFR1 assessed as residual activity at 10 uM. The procedure, abridged:
as §1

In assay [6] the target is T4, Mitogen-activated protein kinase 12 (Homo sapiens) (UniProt P53778).
T4 sequence (whole entry): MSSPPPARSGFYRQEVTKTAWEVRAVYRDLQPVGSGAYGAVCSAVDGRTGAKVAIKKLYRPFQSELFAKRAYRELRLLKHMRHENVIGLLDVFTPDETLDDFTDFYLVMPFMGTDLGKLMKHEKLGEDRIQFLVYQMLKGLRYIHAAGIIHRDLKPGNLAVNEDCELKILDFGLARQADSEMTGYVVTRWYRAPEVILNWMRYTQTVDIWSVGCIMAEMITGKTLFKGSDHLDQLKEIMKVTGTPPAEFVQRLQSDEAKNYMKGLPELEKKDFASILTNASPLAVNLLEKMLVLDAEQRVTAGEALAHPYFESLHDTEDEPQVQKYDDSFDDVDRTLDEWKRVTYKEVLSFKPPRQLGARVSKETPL
Put plainly: Inhibition of p38-gamma assessed as residual activity at 10 uM. In outline: as §2

The target of assay [7] is T5, Mitogen-activated protein kinase 15 (Homo sapiens) (UniProt Q8TD08).
T5 sequence (whole entry): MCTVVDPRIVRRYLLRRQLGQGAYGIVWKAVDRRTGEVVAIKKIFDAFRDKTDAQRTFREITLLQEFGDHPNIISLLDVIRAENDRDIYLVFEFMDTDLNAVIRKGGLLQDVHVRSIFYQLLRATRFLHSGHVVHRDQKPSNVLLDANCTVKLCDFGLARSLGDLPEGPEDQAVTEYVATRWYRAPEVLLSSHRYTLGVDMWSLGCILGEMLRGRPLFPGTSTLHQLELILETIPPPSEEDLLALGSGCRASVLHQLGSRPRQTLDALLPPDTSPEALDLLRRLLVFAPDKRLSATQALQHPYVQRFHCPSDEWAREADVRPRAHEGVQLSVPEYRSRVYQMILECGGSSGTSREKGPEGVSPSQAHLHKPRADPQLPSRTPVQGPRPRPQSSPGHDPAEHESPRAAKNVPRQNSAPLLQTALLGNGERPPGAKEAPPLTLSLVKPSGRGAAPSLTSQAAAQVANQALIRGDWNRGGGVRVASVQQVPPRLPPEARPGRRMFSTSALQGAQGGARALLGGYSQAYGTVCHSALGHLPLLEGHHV
Put plainly: Inhibition of ERK8 assessed as residual activity at 10 uM. The procedure, abridged: as §1

Assay [8] has as its target Insulin-like growth factor 1 receptor (Homo sapiens) (UniProt P08069). Kind of assay: Inhibition of IGF1R assessed as residual activity at 10 uM. The procedure, abridged:
as §1

The structures appear in SMILES notation.

Insulin-like growth factor 1 receptor (Homo sapiens), sequence (P08069 31-736 limits assumed): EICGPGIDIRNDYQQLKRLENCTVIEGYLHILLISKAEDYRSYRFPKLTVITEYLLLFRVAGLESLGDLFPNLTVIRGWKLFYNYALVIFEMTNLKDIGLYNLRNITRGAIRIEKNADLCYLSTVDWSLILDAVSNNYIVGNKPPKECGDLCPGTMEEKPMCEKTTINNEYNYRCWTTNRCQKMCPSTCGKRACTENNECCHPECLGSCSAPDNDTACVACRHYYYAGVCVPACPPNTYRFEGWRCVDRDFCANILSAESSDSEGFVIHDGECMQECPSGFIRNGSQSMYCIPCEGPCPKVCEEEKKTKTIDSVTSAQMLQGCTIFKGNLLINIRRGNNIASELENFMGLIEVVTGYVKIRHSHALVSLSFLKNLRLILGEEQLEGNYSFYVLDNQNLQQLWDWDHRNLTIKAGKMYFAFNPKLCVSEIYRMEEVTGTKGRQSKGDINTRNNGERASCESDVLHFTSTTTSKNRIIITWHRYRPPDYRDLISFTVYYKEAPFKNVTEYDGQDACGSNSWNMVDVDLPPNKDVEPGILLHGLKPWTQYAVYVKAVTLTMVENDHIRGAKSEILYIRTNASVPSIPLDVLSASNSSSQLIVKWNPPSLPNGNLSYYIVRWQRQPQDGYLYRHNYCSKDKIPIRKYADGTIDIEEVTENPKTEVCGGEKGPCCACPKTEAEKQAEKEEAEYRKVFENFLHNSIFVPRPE
Insulin-like growth factor 1 receptor (Homo sapiens), sequence (P08069 741-1367 limits assumed): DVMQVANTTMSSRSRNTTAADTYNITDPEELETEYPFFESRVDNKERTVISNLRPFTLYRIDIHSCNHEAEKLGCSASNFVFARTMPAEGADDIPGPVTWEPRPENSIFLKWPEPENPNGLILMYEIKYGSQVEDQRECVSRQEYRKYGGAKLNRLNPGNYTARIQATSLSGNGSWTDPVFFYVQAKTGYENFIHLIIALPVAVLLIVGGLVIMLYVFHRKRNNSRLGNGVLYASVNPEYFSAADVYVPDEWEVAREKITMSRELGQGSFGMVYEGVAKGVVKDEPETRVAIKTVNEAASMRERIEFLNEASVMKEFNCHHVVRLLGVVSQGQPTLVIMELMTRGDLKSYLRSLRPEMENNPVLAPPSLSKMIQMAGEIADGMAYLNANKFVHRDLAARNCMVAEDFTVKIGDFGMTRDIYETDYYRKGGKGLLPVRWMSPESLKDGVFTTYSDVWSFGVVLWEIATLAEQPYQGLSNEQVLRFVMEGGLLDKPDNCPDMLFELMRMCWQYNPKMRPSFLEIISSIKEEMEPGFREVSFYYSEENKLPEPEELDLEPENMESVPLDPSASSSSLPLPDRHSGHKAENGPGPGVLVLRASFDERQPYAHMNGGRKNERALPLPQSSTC
Homeodomain-interacting protein kinase 1 (Homo sapiens), sequence (Q86Z02 whole entry, looked up): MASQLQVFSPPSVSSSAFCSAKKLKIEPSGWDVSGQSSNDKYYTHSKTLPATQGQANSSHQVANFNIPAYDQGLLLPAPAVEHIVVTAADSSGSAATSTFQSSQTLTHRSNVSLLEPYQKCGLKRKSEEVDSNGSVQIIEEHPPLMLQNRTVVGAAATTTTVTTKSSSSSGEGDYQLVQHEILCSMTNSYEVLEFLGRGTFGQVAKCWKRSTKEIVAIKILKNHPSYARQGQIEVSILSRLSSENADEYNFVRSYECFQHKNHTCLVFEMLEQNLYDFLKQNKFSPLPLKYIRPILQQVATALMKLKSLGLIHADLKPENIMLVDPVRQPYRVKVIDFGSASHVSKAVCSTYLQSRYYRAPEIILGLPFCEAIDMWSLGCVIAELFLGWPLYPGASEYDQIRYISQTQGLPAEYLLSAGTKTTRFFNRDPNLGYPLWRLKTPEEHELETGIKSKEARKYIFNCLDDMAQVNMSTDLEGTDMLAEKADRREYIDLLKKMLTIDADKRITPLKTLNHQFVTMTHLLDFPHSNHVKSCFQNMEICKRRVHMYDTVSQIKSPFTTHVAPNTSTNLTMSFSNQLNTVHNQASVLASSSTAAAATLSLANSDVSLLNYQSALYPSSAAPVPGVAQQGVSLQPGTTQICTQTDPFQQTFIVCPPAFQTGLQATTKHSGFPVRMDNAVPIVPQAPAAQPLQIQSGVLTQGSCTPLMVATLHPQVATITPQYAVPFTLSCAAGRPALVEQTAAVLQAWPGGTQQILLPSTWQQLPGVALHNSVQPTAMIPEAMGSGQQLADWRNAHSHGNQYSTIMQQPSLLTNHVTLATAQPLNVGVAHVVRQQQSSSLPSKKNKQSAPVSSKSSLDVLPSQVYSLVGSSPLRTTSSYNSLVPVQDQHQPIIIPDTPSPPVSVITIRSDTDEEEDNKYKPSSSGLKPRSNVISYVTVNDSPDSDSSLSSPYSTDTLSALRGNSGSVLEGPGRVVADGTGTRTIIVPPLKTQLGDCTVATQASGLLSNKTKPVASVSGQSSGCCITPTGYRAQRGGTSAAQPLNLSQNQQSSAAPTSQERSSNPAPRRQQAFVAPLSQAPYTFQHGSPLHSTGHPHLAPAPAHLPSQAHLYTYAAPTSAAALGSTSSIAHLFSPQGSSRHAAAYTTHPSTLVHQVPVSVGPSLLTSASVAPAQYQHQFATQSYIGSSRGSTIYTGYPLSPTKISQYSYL
Fibroblast growth factor receptor 1 (Homo sapiens), sequence (P11362 22-822 limits assumed): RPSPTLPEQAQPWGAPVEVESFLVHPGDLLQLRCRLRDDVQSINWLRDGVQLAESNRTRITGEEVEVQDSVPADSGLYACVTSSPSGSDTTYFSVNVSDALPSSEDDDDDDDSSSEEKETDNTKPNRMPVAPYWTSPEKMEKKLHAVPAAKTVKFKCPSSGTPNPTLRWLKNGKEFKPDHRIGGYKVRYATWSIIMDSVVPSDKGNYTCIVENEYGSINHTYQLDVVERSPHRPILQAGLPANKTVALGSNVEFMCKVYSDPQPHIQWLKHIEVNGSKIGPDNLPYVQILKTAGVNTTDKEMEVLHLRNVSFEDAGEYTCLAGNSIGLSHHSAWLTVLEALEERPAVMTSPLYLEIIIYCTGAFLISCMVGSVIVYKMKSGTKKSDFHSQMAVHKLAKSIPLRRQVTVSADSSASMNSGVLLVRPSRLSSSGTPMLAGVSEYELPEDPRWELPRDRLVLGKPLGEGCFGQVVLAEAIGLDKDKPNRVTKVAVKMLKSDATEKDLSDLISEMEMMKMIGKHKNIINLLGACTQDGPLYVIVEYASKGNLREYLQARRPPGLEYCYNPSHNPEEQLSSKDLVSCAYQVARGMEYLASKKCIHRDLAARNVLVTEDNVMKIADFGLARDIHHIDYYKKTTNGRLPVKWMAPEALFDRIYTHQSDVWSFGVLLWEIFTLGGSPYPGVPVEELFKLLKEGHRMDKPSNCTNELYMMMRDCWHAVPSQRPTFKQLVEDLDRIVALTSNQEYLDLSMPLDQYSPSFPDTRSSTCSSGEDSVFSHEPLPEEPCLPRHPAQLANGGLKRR

As for `CN1CCN(CCC(=O)Nc2ccc3c(C#N)cnc(Nc4cccc(Br)c4)c3c2)CC1`, the Activity came out at 68% in assay [1]; 95% in assay [2]; 81% in assay [3]; 83% in assay [4]; 100% in assay [5]; 100% in assay [6]. In addition, the Activity in assay [7] is 72%; in assay [8] it was 65%.

Take `CN(C)CCCC(=O)Nc1ccc2c(C#N)cnc(Nc3cccc(Br)c3)c2c1`: the Activity amounted to 84% in assay [1]; 100% in assay [2]; 73% in assay [3]; 95% in assay [4]; 99% in assay [5]; 100% in assay [6]. Also, the Activity in assay [7] came out at 75%; in assay [8], 59%.

Regarding `CN(C)C/C=C/C(=O)Nc1ccc2c(C#N)cnc(Nc3cccc(Br)c3)c2c1`, the Activity in assay [1] worked out at 75%; in assay [2], 91%; in assay [3], 75%; in assay [4], 100%; in assay [5] it was 51%; in assay [6], 84%. Further, the values for the Activity in assay [7] and in assay [8] were 78% and 73%, respectively.
